In ChEMBL document CHEMBL2169760 (J Med Chem, 2012):
pKi: −log10 of the molar value. The source made the active and inactive calls. The calls are words filed in the database; no cut-off is given here.

Test system: Mus musculus
Test: Anticonvulsant activity in CF-1 albino mouse assessed as protection against subcutaneous metrazol-induced seizures at 1 mg/kg, ip
Assay type: functional, organism-based
Set-up: dose 1 mg/kg
Conditions: not given
Summary of the method: (§1)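 Dosed i.p. at 0.01 ml/g from a DMSO stock diluted to 10% DMSO (v/v) final. Single doses tested in traditional MES or s.c. metrazol seizure tests at the time of peak effect. Scored qualitatively as number of animals protected from convulsions (groups of 4–8).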

SMILES	Activity
OC[C@H]1O[C@@H](n2cnc3c(NC4CCCC4)nc(Cl)nc32)[C@H](O)[C@@H]1O	inactive
O[C@@H]1[C@H](O)[C@@H]2C[C@@H]2[C@H]1n1cnc2c(NC(C3CC3)C3CC3)nc(Cl)nc21	inactive
NCCNC(=O)Cc1ccc(NC(=O)Cc2ccc(Nc3ncnc4c3ncn4[C@@H]3O[C@H](CO)[C@@H](O)[C@H]3O)cc2)cc1	inactive

Test system: Mus musculus
Test: Anticonvulsant activity in CF-1 albino mouse assessed as protection against subcutaneous metrazol-induced seizures at 3 mg/kg, ip
Assay type: functional, organism-based
Set-up: dose 3 mg/kg
Conditions: not given
Summary of the method: as §1

SMILES	Activity
OC[C@H]1O[C@@H](n2cnc3c(NC4CCCC4)nc(Cl)nc32)[C@H](O)[C@@H]1O	inactive
O[C@@H]1[C@H](O)[C@@H]2C[C@@H]2[C@H]1n1cnc2c(NC(C3CC3)C3CC3)nc(Cl)nc21	inactive
NCCNC(=O)Cc1ccc(NC(=O)Cc2ccc(Nc3ncnc4c3ncn4[C@@H]3O[C@H](CO)[C@@H](O)[C@H]3O)cc2)cc1	inactive

Test system: Mus musculus
Test: Anticonvulsant activity in CF-1 albino mouse assessed as protection against maximal electroshock-induced seizures at 2 mg/kg, ip by MES test
Assay type: functional, organism-based
Set-up: dose 2 mg/kg
Conditions: not given
Summary of the method: as §1

SMILES	Activity
OC[C@H]1O[C@@H](n2cnc3c(NC4CCCC4)nc(Cl)nc32)[C@H](O)[C@@H]1O	inactive
O[C@@H]1[C@H](O)[C@@H]2C[C@@H]2[C@H]1n1cnc2c(NC(C3CC3)C3CC3)nc(Cl)nc21	inactive
NCCNC(=O)Cc1ccc(NC(=O)Cc2ccc(Nc3ncnc4c3ncn4[C@@H]3O[C@H](CO)[C@@H](O)[C@H]3O)cc2)cc1	inactive

Test system: Mus musculus
Test: Anticonvulsant activity in CF-1 albino mouse assessed as protection against maximal electroshock-induced seizures at 1 mg/kg, ip by MES test
Assay type: functional, organism-based
Set-up: dose 1 mg/kg
Conditions: not given
Summary of the method: as §1

SMILES	Activity
OC[C@H]1O[C@@H](n2cnc3c(NC4CCCC4)nc(Cl)nc32)[C@H](O)[C@@H]1O	inactive
O[C@@H]1[C@H](O)[C@@H]2C[C@@H]2[C@H]1n1cnc2c(NC(C3CC3)C3CC3)nc(Cl)nc21	inactive
NCCNC(=O)Cc1ccc(NC(=O)Cc2ccc(Nc3ncnc4c3ncn4[C@@H]3O[C@H](CO)[C@@H](O)[C@H]3O)cc2)cc1	inactive

Test system: Mus musculus
Test: Anticonvulsant activity in CF-1 albino mouse assessed as protection against maximal electroshock-induced seizures at 3 mg/kg, ip by MES test
Assay type: functional, organism-based
Set-up: dose 3 mg/kg
Conditions: not given
Summary of the method: as §1

SMILES	Activity
OC[C@H]1O[C@@H](n2cnc3c(NC4CCCC4)nc(Cl)nc32)[C@H](O)[C@@H]1O	inactive
O[C@@H]1[C@H](O)[C@@H]2C[C@@H]2[C@H]1n1cnc2c(NC(C3CC3)C3CC3)nc(Cl)nc21	inactive
NCCNC(=O)Cc1ccc(NC(=O)Cc2ccc(Nc3ncnc4c3ncn4[C@@H]3O[C@H](CO)[C@@H](O)[C@H]3O)cc2)cc1	inactive

Test system: Mus musculus
Test: Anticonvulsant activity in ip dosed CF-1 albino mouse assessed as protection against 6 Hz psychomotor seizure after 1 hr by minimal clonic seizure test
Assay type: functional
Conditions: CF-1, ip
Summary of the method: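 Corneal 6 Hz stimulation (32 mA, 3 s, CC97) applied 1 h post-dose (time of peak effect). Absence of minimal clonic/automatistic behavior counted as protection.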

SMILES	ED50 [mg/kg]
OC[C@H]1O[C@@H](n2cnc3c(NC4CCCC4)nc(Cl)nc32)[C@H](O)[C@@H]1O	0.12
O[C@@H]1[C@H](O)[C@@H]2C[C@@H]2[C@H]1n1cnc2c(NC(C3CC3)C3CC3)nc(Cl)nc21	2.74
NCCNC(=O)Cc1ccc(NC(=O)Cc2ccc(Nc3ncnc4c3ncn4[C@@H]3O[C@H](CO)[C@@H](O)[C@H]3O)cc2)cc1	0.03

Test system: Mus musculus
Test: Toxicity in ip dosed CF-1 albino mouse assessed as behavioral changes after 4 hrs by rotarod test
Assay type: organism-based
Conditions: in vivo

SMILES	TD50 [mg/kg]
NCCNC(=O)Cc1ccc(NC(=O)Cc2ccc(Nc3ncnc4c3ncn4[C@@H]3O[C@H](CO)[C@@H](O)[C@H]3O)cc2)cc1	0.14

Test system: Mus musculus
Test: Toxicity in ip dosed CF-1 albino mouse assessed as behavioral changes by rotarod test
Assay type: organism-based
Conditions: in vivo

SMILES	TD50 [mg/kg]
O[C@@H]1[C@H](O)[C@@H]2C[C@@H]2[C@H]1n1cnc2c(NC(C3CC3)C3CC3)nc(Cl)nc21	> 30

Target: Adenosine receptors; A1 & A3 (Homo sapiens) (UniProt P30542+P0DMS8)
Test: Selectivity ratio of Ki for human A3 adenosine receptor to Ki for human A1 adenosine receptor
Conditions: not given

SMILES	Ratio Ki
O[C@@H]1[C@H](O)[C@@H]2C[C@@H]2[C@H]1n1cnc2c(N[C@H](C3CCC3)C3CC3)nc(Cl)nc21	23

Target: T1, Adenosine receptor A1 (Homo sapiens) (UniProt P30542)
T1 sequence (whole entry): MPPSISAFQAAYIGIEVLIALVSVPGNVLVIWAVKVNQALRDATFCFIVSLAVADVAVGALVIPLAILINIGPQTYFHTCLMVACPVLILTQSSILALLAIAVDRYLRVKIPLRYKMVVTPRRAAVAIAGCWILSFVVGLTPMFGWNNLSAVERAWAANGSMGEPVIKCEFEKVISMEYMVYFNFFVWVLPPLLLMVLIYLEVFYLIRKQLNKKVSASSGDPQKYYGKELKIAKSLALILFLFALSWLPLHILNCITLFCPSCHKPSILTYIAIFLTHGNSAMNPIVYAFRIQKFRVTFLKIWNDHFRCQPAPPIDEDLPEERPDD
Test: Activity at human A1 adenosine receptor expressed in CHO cells assessed as inhibition of forskolin-stimulated cAMP production at 10 uM after 30 min
Assay type: functional, cell-based
Conditions: not given

SMILES	inhibition [%]
O[C@@H]1[C@H](O)[C@@H]2C[C@@H]2[C@H]1n1cnc2c(N[C@H](C3CCC3)C3CC3)nc(Cl)nc21	18.1
CC(C)[C@H](Nc1nc(Cl)nc2c1ncn2[C@H]1[C@H](O)[C@H](O)[C@@H]2C[C@@H]21)C1CC1	20.8
NCCNC(=O)Cc1ccc(NC(=O)Cc2ccc(Nc3ncnc4c3ncn4[C@@H]3O[C@H](CO)[C@@H](O)[C@H]3O)cc2)cc1	94
O[C@@H]1[C@H](O)[C@@H]2C[C@@H]2[C@H]1n1cnc2c(N[C@@H](CC3CC3)C3CC3)nc(Cl)nc21	24
OC[C@H]1O[C@@H](n2cnc3c(NC4CCCC4)ncnc32)[C@H](O)[C@@H]1O	100
CC(C)[C@@H](Nc1nc(Cl)nc2c1ncn2[C@H]1[C@H](O)[C@H](O)[C@@H]2C[C@@H]21)C1CC1	33.8
O[C@@H]1[C@H](O)[C@@H]2C[C@@H]2[C@H]1n1cnc2c(NCC(C3CC3)C3CC3)nc(Cl)nc21	-9
O[C@@H]1[C@H](O)[C@@H]2C[C@@H]2[C@H]1n1cnc2c(N[C@H](c3ccccc3)C3CC3)nc(Cl)nc21	-2.4

Target: T2, Adenosine receptor A3 (Homo sapiens, UniProt P0DMS8)
T2 sequence (P0DMS8 whole entry): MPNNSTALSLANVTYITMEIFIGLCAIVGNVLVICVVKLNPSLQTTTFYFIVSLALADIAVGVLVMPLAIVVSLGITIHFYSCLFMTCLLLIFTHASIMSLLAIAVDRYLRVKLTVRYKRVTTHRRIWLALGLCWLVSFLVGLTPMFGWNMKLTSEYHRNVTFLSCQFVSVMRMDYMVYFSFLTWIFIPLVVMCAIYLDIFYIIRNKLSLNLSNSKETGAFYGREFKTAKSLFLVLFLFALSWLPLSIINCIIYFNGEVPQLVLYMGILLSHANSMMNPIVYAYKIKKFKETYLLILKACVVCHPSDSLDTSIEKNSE
Test: Displacement of [125I]I-AB-MECA from human A3 adenosine receptor expressed in CHO cells after 60 min Packard Cobra 2 gamma-counter
Assay type: cell-based
Conditions: not given

SMILES	pKi
O[C@@H]1[C@H](O)[C@@H]2C[C@@H]2[C@H]1n1cnc2c(N[C@H](C3CCC3)C3CC3)nc(Cl)nc21	5.55
NCCNC(=O)Cc1ccc(NC(=O)Cc2ccc(Nc3ncnc4c3ncn4[C@@H]3O[C@H](CO)[C@@H](O)[C@H]3O)cc2)cc1	7.91
O[C@@H]1[C@H](O)[C@@H]2C[C@@H]2[C@H]1n1cnc2c(N[C@H](c3ccccc3)C3CC3)nc(Cl)nc21	5.66

Target: T3, Adenosine receptor A2a (Homo sapiens, UniProt P29274)
T3 sequence (P29274 whole entry): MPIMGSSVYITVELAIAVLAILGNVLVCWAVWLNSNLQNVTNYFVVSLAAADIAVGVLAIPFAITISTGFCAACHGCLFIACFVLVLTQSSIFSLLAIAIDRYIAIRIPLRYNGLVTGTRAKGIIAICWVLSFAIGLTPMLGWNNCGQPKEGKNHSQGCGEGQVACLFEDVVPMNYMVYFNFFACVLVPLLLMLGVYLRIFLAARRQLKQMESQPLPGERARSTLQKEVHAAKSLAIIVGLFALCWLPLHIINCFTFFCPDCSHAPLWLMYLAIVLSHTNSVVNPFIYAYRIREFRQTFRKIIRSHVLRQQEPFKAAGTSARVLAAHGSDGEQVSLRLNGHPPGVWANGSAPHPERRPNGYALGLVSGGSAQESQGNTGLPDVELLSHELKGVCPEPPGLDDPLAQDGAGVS
Test: Displacement of [3H]CGS21680 from human A2a adenosine receptor expressed in HEK293 cells after 60 min by Perkin Elmer Liquid Scintillation Analyzer
Assay type: cell-based
Conditions: not given

SMILES	pKi
O[C@@H]1[C@H](O)[C@@H]2C[C@@H]2[C@H]1n1cnc2c(N[C@H](C3CCC3)C3CC3)nc(Cl)nc21	5.19

Target: T3, Adenosine receptor A2a
Test: Displacement of [3H]CGS21680 from human A2a adenosine receptor expressed in HEK293 cells at 10 uM after 60 min by Perkin Elmer Liquid Scintillation Analyzer
Assay type: cell-based
Conditions: not given

SMILES	inhibition [%]
O[C@@H]1[C@H](O)[C@@H]2C[C@@H]2[C@H]1n1cnc2c(NCC(C3CC3)C3CC3)nc(Cl)nc21	45
O[C@@H]1[C@H](O)[C@@H]2C[C@@H]2[C@H]1n1cnc2c(N[C@H](c3ccccc3)C3CC3)nc(Cl)nc21	36

Target: T4, Adenosine receptor A1 (Homo sapiens, UniProt P30542)
T4 sequence (P30542 whole entry): T1 sequence (whole entry)
Test: Displacement of [3H]R-PIA from human A1 adenosine receptor expressed in CHO cells after 60 min by Perkin Elmer Liquid Scintillation Analyzer
Assay type: cell-based
Conditions: not given

SMILES	pKi
O[C@@H]1[C@H](O)[C@@H]2C[C@@H]2[C@H]1n1cnc2c(N[C@H](C3CCC3)C3CC3)nc(Cl)nc21	6.92

Target: T1, Adenosine receptor A1 (Homo sapiens)
Test: Displacement of [3H]R-PIA from human A1 adenosine receptor expressed in CHO cells at 10 uM after 60 min by Perkin Elmer Liquid Scintillation Analyzer
Assay type: cell-based
Conditions: not given

SMILES	inhibition [%]
O[C@@H]1[C@H](O)[C@@H]2C[C@@H]2[C@H]1n1cnc2c(N[C@H](c3ccccc3)C3CC3)nc(Cl)nc21	50

Species: Homo sapiens
Test: Selectivity ratio of Ki for human A2a adenosine receptor to Ki for human A1 adenosine receptor
Conditions: not given

SMILES	Ratio Ki
O[C@@H]1[C@H](O)[C@@H]2C[C@@H]2[C@H]1n1cnc2c(N[C@H](C3CCC3)C3CC3)nc(Cl)nc21	53

Test system: Mus musculus
Test: Anticonvulsant activity in ip dosed CF-1 albino mouse administered as single dose after 1 hr by corneal kindled mouse test
Assay type: functional, organism-based
Conditions: not given
Summary of the method: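 Mice corneally kindled twice daily (3 mA, 3 s, about 12 days, tetracaine/saline drop before each stimulation) and re-stimulated the day before testing. Single i.p. dose given (n = 4 or 8), then challenged with 3 mA for 3 s at 1 h post-injection. EC50 (±SE) determined.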

SMILES	EC50 [mg/kg]
O[C@@H]1[C@H](O)[C@@H]2C[C@@H]2[C@H]1n1cnc2c(NC(C3CC3)C3CC3)nc(Cl)nc21	1.79
